Measured values from ChEMBL document CHEMBL5303300, “EUbOPEN Chemogenomics Library - Multiplex” (2023).
“And” between values parts separate entries of the source, which are not always exact repeats. Identical values can stand only once.

Test system: HEK-293T
Assay: Multiplex assay against HEK293T
Type: toxicity, cell-based
Conditions: human, number of replicates 2
Outline: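 Live cells were stained at seeding with Hoechst33342, BioTracker Green Microtubule Cytoskeleton Dye, MitoTracker Red and Annexin V Alexa Fluor 680, then imaged on a CQ1 microscope at 37°C and 5% CO2 after compound addition. CellPathfinder machine-learning gating split cells into Hoechst high-intensity objects or normal cells. Normal cells were split into healthy, pyknosed or fragmented nuclei, and pyknosed cells into mitotic or apoptotic. Tubulin, mitochondrial-mass and membrane-permeability phenotypes are per cents of healthy-nucleus cells.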

[1] = 12 h, 1 µM, compound concentration 1 uM
[2] = 12 h, 10 µM, compound concentration 10 uM
[3] = 24 h, 1 µM, compound concentration 1 uM
[4] = 24 h, 10 µM, compound concentration 10 uM
[5] = 48 h, 1 µM, compound concentration 1 uM
[6] = 48 h, 10 µM, compound concentration 10 uM

N=C(N)NCCC[C@H](NC(=O)COCC(c1ccccc1)c1ccccc1)C(=O)O.O=C(O)C(F)(F)F
Population Apoptotic (%) [1]: 49% and 39% | Population Fragmented Nuclei (%) [1]: 2% | Population Healthy Nuclei (%) [1]: 85% | Population Hoechst High Intensity Objects (%) [1]: 5% and 6% | Population Membrane Permeable-Phenotype (%) [1]: 2% and 3% | Population Mitochondria Different-Phenotype (%) [1]: 13% and 9% | Population Mitotic Cells (%) [1]: 50% and 60% | Population Normal (%) [1]: 94% and 93% | Population Pyknosed Nuclei (%) [1]: 12% and 11% | Population Tubulin-Different-Phenotype (%) [1]: 54% and 41% | Total Cell Count [1]: 596 and 692 | Population Apoptotic (%) [2]: 60% and 68% | Population Fragmented Nuclei (%) [2]: 5% and 6% | Population Healthy Nuclei (%) [2]: 80% and 81% | Population Hoechst High Intensity Objects (%) [2]: 9% and 8% | Population Membrane Permeable-Phenotype (%) [2]: 2% | Population Mitochondria Different-Phenotype (%) [2]: 19% and 14% | Population Mitotic Cells (%) [2]: 39% and 31% | Population Normal (%) [2]: 90% and 91% | Population Pyknosed Nuclei (%) [2]: 14% and 12% | Population Tubulin-Different-Phenotype (%) [2]: 55% and 41% | Total Cell Count [2]: 543 and 565 | Population Apoptotic (%) [3]: 43% and 44% | Population Fragmented Nuclei (%) [3]: 4% | Population Healthy Nuclei (%) [3]: 89% and 88% | Population Hoechst High Intensity Objects (%) [3]: 7% and 10% | Population Membrane Permeable-Phenotype (%) [3]: 3% | Population Mitochondria Different-Phenotype (%) [3]: 2% and 3% | Population Mitotic Cells (%) [3]: 56% and 55% | Population Normal (%) [3]: 92% and 89% | Population Pyknosed Nuclei (%) [3]: 5% and 7% | Population Tubulin-Different-Phenotype (%) [3]: 20% and 31% | Total Cell Count [3]: 1117 and 835 | Population Apoptotic (%) [4]: 49% and 48% | Population Fragmented Nuclei (%) [4]: 6% and 7% | Population Healthy Nuclei (%) [4]: 83% and 79% | Population Hoechst High Intensity Objects (%) [4]: 7% | Population Membrane Permeable-Phenotype (%) [4]: 2% | Population Mitochondria Different-Phenotype (%) [4]: 7% and 6% | Population Mitotic Cells (%) [4]: 50% and 51% | Population Normal (%) [4]: 92% | Population Pyknosed Nuclei (%) [4]: 9% and 12% | Population Tubulin-Different-Phenotype (%) [4]: 27% and 25% | Total Cell Count [4]: 838 and 806 | Population Apoptotic (%) [5]: 12% | Population Fragmented Nuclei (%) [5]: 15% and 9% | Population Healthy Nuclei (%) [5]: 82% and 87% | Population Hoechst High Intensity Objects (%) [5]: 9% and 7% | Population Membrane Permeable-Phenotype (%) [5]: 5% and 4% | Population Mitochondria Different-Phenotype (%) [5]: 0% | Population Mitotic Cells (%) [5]: 87% | Population Normal (%) [5]: 90% and 92% | Population Pyknosed Nuclei (%) [5]: 2% and 3% | Population Tubulin-Different-Phenotype (%) [5]: 10% and 14% | Total Cell Count [5]: 3157 and 1745 | Population Apoptotic (%) [6]: 14% and 24% | Population Fragmented Nuclei (%) [6]: 15% and 13% | Population Healthy Nuclei (%) [6]: 81% and 83% | Population Hoechst High Intensity Objects (%) [6]: 7% and 6% | Population Membrane Permeable-Phenotype (%) [6]: 7% and 4% | Population Mitochondria Different-Phenotype (%) [6]: 0% | Population Mitotic Cells (%) [6]: 85% and 75% | Population Normal (%) [6]: 92% and 93% | Population Pyknosed Nuclei (%) [6]: 2% | Population Tubulin-Different-Phenotype (%) [6]: 12% and 10% | Total Cell Count [6]: 2204 and 2125

Cc1cccc(S(=O)(=O)N(C)[C@H](C)CCN2CCC(C)CC2)c1.Cl
Population Apoptotic (%) [1]: 51% and 50% | Population Fragmented Nuclei (%) [1]: 4% and 1% | Population Healthy Nuclei (%) [1]: 81% and 80% | Population Hoechst High Intensity Objects (%) [1]: 5% and 6% | Population Membrane Permeable-Phenotype (%) [1]: 4% and 6% | Population Mitochondria Different-Phenotype (%) [1]: 16% | Population Mitotic Cells (%) [1]: 48% and 50% | Population Normal (%) [1]: 94% and 93% | Population Pyknosed Nuclei (%) [1]: 13% and 17% | Population Tubulin-Different-Phenotype (%) [1]: 61% and 51% | Total Cell Count [1]: 635 and 449 | Population Apoptotic (%) [2]: 52% and 62% | Population Fragmented Nuclei (%) [2]: 4% and 3% | Population Healthy Nuclei (%) [2]: 81% and 74% | Population Hoechst High Intensity Objects (%) [2]: 7% and 9% | Population Membrane Permeable-Phenotype (%) [2]: 3% and 4% | Population Mitochondria Different-Phenotype (%) [2]: 24% and 29% | Population Mitotic Cells (%) [2]: 47% and 37% | Population Normal (%) [2]: 92% and 90% | Population Pyknosed Nuclei (%) [2]: 14% and 22% | Population Tubulin-Different-Phenotype (%) [2]: 70% and 65% | Total Cell Count [2]: 550 and 400 | Population Apoptotic (%) [3]: 45% and 63% | Population Fragmented Nuclei (%) [3]: 6% and 2% | Population Healthy Nuclei (%) [3]: 85% and 82% | Population Hoechst High Intensity Objects (%) [3]: 6% and 9% | Population Membrane Permeable-Phenotype (%) [3]: 4% | Population Mitochondria Different-Phenotype (%) [3]: 7% and 10% | Population Mitotic Cells (%) [3]: 54% and 36% | Population Normal (%) [3]: 93% and 90% | Population Pyknosed Nuclei (%) [3]: 8% and 15% | Population Tubulin-Different-Phenotype (%) [3]: 36% and 37% | Total Cell Count [3]: 943 and 563 | Population Apoptotic (%) [4]: 64% and 54% | Population Fragmented Nuclei (%) [4]: 4% and 3% | Population Healthy Nuclei (%) [4]: 79% and 83% | Population Hoechst High Intensity Objects (%) [4]: 9% and 6% | Population Membrane Permeable-Phenotype (%) [4]: 4% and 3% | Population Mitochondria Different-Phenotype (%) [4]: 15% and 9% | Population Mitotic Cells (%) [4]: 35% and 45% | Population Normal (%) [4]: 90% and 93% | Population Pyknosed Nuclei (%) [4]: 16% and 12% | Population Tubulin-Different-Phenotype (%) [4]: 50% and 49% | Total Cell Count [4]: 552 and 801 | Population Apoptotic (%) [5]: 15% and 36% | Population Fragmented Nuclei (%) [5]: 10% and 7% | Population Healthy Nuclei (%) [5]: 84% and 86% | Population Hoechst High Intensity Objects (%) [5]: 8% and 6% | Population Membrane Permeable-Phenotype (%) [5]: 5% and 3% | Population Mitochondria Different-Phenotype (%) [5]: 0% and 3% | Population Mitotic Cells (%) [5]: 85% and 63% | Population Normal (%) [5]: 91% and 93% | Population Pyknosed Nuclei (%) [5]: 4% and 5% | Population Tubulin-Different-Phenotype (%) [5]: 16% and 20% | Total Cell Count [5]: 2361 and 1220 | Population Apoptotic (%) [6]: 39% and 41% | Population Fragmented Nuclei (%) [6]: 11% and 10% | Population Healthy Nuclei (%) [6]: 83% | Population Hoechst High Intensity Objects (%) [6]: 9% and 8% | Population Membrane Permeable-Phenotype (%) [6]: 7% | Population Mitochondria Different-Phenotype (%) [6]: 1% and 3% | Population Mitotic Cells (%) [6]: 60% and 58% | Population Normal (%) [6]: 90% and 91% | Population Pyknosed Nuclei (%) [6]: 5% | Population Tubulin-Different-Phenotype (%) [6]: 27% | Total Cell Count [6]: 1730 and 1106

COc1ccc(NC(=O)c2ccc(-c3ccc(-c4noc(C)n4)cc3C)cc2)cc1OCCN(C)C.Cl
Population Apoptotic (%) [1]: 44% and 57% | Population Fragmented Nuclei (%) [1]: 3% | Population Healthy Nuclei (%) [1]: 84% and 81% | Population Hoechst High Intensity Objects (%) [1]: 6% and 8% | Population Membrane Permeable-Phenotype (%) [1]: 3% and 4% | Population Mitochondria Different-Phenotype (%) [1]: 26% and 29% | Population Mitotic Cells (%) [1]: 55% and 42% | Population Normal (%) [1]: 93% and 91% | Population Pyknosed Nuclei (%) [1]: 11% and 15% | Population Tubulin-Different-Phenotype (%) [1]: 80% and 75% | Total Cell Count [1]: 604 and 505 | Population Apoptotic (%) [2]: 83% and 80% | Population Fragmented Nuclei (%) [2]: 5% and 4% | Population Healthy Nuclei (%) [2]: 51% and 50% | Population Hoechst High Intensity Objects (%) [2]: 19% and 18% | Population Membrane Permeable-Phenotype (%) [2]: 4% and 1% | Population Mitochondria Different-Phenotype (%) [2]: 74% and 77% | Population Mitotic Cells (%) [2]: 16% and 19% | Population Normal (%) [2]: 80% and 81% | Population Pyknosed Nuclei (%) [2]: 43% and 44% | Population Tubulin-Different-Phenotype (%) [2]: 87% and 90% | Total Cell Count [2]: 326 and 269 | Population Apoptotic (%) [3]: 55% and 64% | Population Fragmented Nuclei (%) [3]: 5% | Population Healthy Nuclei (%) [3]: 84% and 81% | Population Hoechst High Intensity Objects (%) [3]: 6% and 11% | Population Membrane Permeable-Phenotype (%) [3]: 6% and 3% | Population Mitochondria Different-Phenotype (%) [3]: 19% | Population Mitotic Cells (%) [3]: 44% and 35% | Population Normal (%) [3]: 93% and 88% | Population Pyknosed Nuclei (%) [3]: 10% and 13% | Population Tubulin-Different-Phenotype (%) [3]: 66% and 62% | Total Cell Count [3]: 768 and 603 | Population Apoptotic (%) [4]: 82% and 89% | Population Fragmented Nuclei (%) [4]: 6% | Population Healthy Nuclei (%) [4]: 32% and 33% | Population Hoechst High Intensity Objects (%) [4]: 23% and 19% | Population Membrane Permeable-Phenotype (%) [4]: 6% and 0% | Population Mitochondria Different-Phenotype (%) [4]: 74% and 77% | Population Mitotic Cells (%) [4]: 17% and 10% | Population Normal (%) [4]: 76% and 80% | Population Pyknosed Nuclei (%) [4]: 60% | Population Tubulin-Different-Phenotype (%) [4]: 74% and 86% | Total Cell Count [4]: 296 and 269 | Population Apoptotic (%) [5]: 43% and 51% | Population Fragmented Nuclei (%) [5]: 10% and 8% | Population Healthy Nuclei (%) [5]: 84% and 83% | Population Hoechst High Intensity Objects (%) [5]: 9% and 10% | Population Membrane Permeable-Phenotype (%) [5]: 5% | Population Mitochondria Different-Phenotype (%) [5]: 3% and 6% | Population Mitotic Cells (%) [5]: 56% and 48% | Population Normal (%) [5]: 90% and 89% | Population Pyknosed Nuclei (%) [5]: 4% and 8% | Population Tubulin-Different-Phenotype (%) [5]: 40% and 41% | Total Cell Count [5]: 1630 and 1219 | Population Apoptotic (%) [6]: 86% and 92% | Population Fragmented Nuclei (%) [6]: 8% and 7% | Population Healthy Nuclei (%) [6]: 24% and 19% | Population Hoechst High Intensity Objects (%) [6]: 28% and 22% | Population Membrane Permeable-Phenotype (%) [6]: 3% and 2% | Population Mitochondria Different-Phenotype (%) [6]: 72% and 70% | Population Mitotic Cells (%) [6]: 13% and 7% | Population Normal (%) [6]: 71% and 77% | Population Pyknosed Nuclei (%) [6]: 66% and 72% | Population Tubulin-Different-Phenotype (%) [6]: 84% and 87% | Total Cell Count [6]: 289 and 271
